Data on one compound can be found in ChEMBL document CHEMBL4334460, “Madecassic Acid Derivatives as Potential Anticancer Agents: Synthesis and Cytotoxic Evaluation” (2019).

Test [1] concerns COLO 205. Kind of test: Induction of cell cycle arrest in human COLO205 cells assessed as cell population at G2/M phase at 20 uM after 48 hrs by PI/RNase staining based flow cytometry (reference value: 18.6%). The class given is functional. The procedure, abridged:
(§1)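 COLO 205 cells grown at 37 °C, 5% CO2 in RPMI with 10% FBS and penicillin/streptomycin. Treated 48 h with 10 or 20 μM compound or DMSO vehicle. Cells trypsinized, fixed in ethanol 15 min on ice, stained with PI/RNase solution 40 min at 37 °C, then analysed by imaging cytometry. % cells per phase given as mean ± SD of three independent experiments.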
Background: Flow cytometry measures light scatter and fluorescence of single cells or particles in a stream.

Test [2] deals with CCRF-CEM. Kind of test: Antiproliferative activity against human CCRF-CEM cells assessed as growth inhibition after 48 hrs by sulforhodamine B assay. The note with it: pooled result: one value given for 58 cell lines, strains, targets or settings. The class given is functional. Background: Sulforhodamine B stains cellular protein and so reports cell mass.
Test [3] can be described thus: Selectivity ratio of GI50 for human Hs 578T cells to GI50 for human MCF7 cells. The class given is functional.
Test [4] deals with COLO 205. Put plainly: Induction of cell cycle arrest in human COLO205 cells assessed as cell population at G0/G1 phase at 20 uM after 48 hrs by PI/RNase staining based flow cytometry (reference value: 63.8%). Type of test: functional. The procedure, abridged: as §1
Test [5] relates to UACC-257. Kind of test: Antiproliferative activity against human UACC257 cells assessed as growth inhibition after 48 hrs by sulforhodamine B assay. Type of test: functional. As to conditions: UACC-257, 48 h. Put shortly: (§2)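 NCI-60 five-dose follow-up, run only when the one-dose screen indicated activity. Doses 100 μM down to 0.01 μM in log steps (0.01, 0.1, 1, 10, 100 μM). 48 h incubation with sulforhodamine B read-out. A time-zero cell control allowed calculation of GI50 from % growth vs concentration dose–response curves.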

Test [6] can be described thus: Selectivity ratio of GI50 for human RXF 393 cells to GI50 for human CAKi1 cells. The class given is functional.
The nature of test [7]: Selectivity ratio of GI50 for human OVCAR5 cells to GI50 for human OVCAR4 cells. The class given is functional.
Test [8] in a line: Selectivity ratio of GI50 for human NCI-H226 cells to GI50 for human NCI-H460 cells. The class given is functional.
The test system of a further test is HCT-15. Put plainly: Antiproliferative activity against human HCT15 cells assessed as growth inhibition after 48 hrs by sulforhodamine B assay. Type of test: functional. The note with it: HCT-15, 48 h.
Test [9] concerns COLO 205. Kind of test: Induction of cell cycle arrest in human COLO205 cells assessed as cell population at S phase at 20 uM after 48 hrs by PI/RNase staining based flow cytometry (reference value: 16.3%). The class given is functional. The procedure, abridged:
as §1

Test [10] deals with UACC-257. Kind of test: Antiproliferative activity against human UACC257 cells assessed as reduction in cell viability after 48 hrs by SRB assay. The class given is functional. The note with it: UACC-257, 48 h, read-out: LC50 (the source's name). Put shortly:
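NCI-60 five-dose testing at 100, 10, 1, 0.1 and 0.01 μM (log dilutions). After 48 h incubation, viability was read by sulforhodamine B staining. A time-zero cell control gave total growth per cell line. GI50, TGI and LC50 were calculated from % growth versus concentration curves.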

Test [11] in a line: Selectivity ratio of GI50 for human NCI-H226 cells to GI50 for human NCI-H23 cells. The class given is functional.
In test [12] the test system is COLO 205. Kind of test: Induction of cell cycle arrest in human COLO205 cells assessed as cell population at S phase at 10 uM after 48 hrs by PI/RNase staining based flow cytometry (reference value: 16.3%). Type of test: functional. The procedure, abridged: as §1
Another test concerns UO-31. Kind of test: Antiproliferative activity against human UO31 cells assessed as growth inhibition after 48 hrs by sulforhodamine B assay. Type of test: functional. The note with it: UO-31, 48 h. The procedure, abridged:
as §2

Test [13] concerns COLO 205. Kind of test: Induction of cell cycle arrest in human COLO205 cells assessed as cell population at G2/M phase at 10 uM after 48 hrs by PI/RNase staining based flow cytometry (reference value: 18.6%). The class given is functional. Put shortly:
as §1

In test [14] the test system is COLO 205. Kind of test: Induction of mitochondrial dysfunction in human COLO205 cells assessed as reduction in mitochondrial membrane potential by measuring shift in red to green fluorescence after 48 hrs by JC-1 staining based inverted microscopic analysis. The class given is functional, cell-based. Put shortly: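 COLO 205 cells (5 × 10^5) grown on coverslips overnight, then treated 48 h with 10 or 20 μM compound or DMSO. Fresh medium with 4 μg/mL JC-1 added for 30 min at 37 °C. Cells washed twice and imaged immediately by inverted fluorescence microscopy (40× objective) at room temperature, scoring red aggregate vs green monomer fluorescence.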

Test [15] is described as follows: Selectivity ratio of GI50 for human Hs 578T cells to GI50 for human MDA-MB-468 cells. The class given is functional.
Test [16] relates to COLO 205. Kind of test: Induction of cell cycle arrest in human COLO205 cells assessed as cell population at G0/G1 phase at 10 uM after 48 hrs by PI/RNase staining based flow cytometry (reference value: 63.8%). The class given is functional. Put shortly: as §1
Test [17] is described as follows: Selectivity ratio of GI50 for human Hs 578T cells to GI50 for human T47D cells. Type of test: functional.
A further test has as its system SK-MEL-5. Put plainly: Antiproliferative activity against human SK-MEL-5 cells assessed as growth inhibition after 48 hrs by sulforhodamine B assay. The class given is functional. As to conditions: SK-MEL-5, 48 h.
The subject of test [18] is CCRF-CEM. Put plainly: Antiproliferative activity against human CCRF-CEM cells assessed as cell growth at 10 uM after 48 hrs by sulforhodamine B assay relative to control. Type of test: functional. As to conditions: pooled result: one value given for 60 cell lines, strains, targets or settings, read-out: Activity. The procedure, abridged: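 NCI-60 one-dose screen: cells exposed to test compound at a single 10 μM concentration, viability after 48 h read by sulforhodamine B staining; value is growth percent versus negative control, with a time-zero cell control used to determine total cell growth.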

Test [19] deals with COLO 205. Put plainly: Antiproliferative activity against human COLO205 cells assessed as growth inhibition after 48 hrs by sulforhodamine B assay. Type of test: functional. As to conditions: COLO 205, 48 h.

Broadly, the GI50 is the concentration giving 50% growth inhibition. Usually TGI stands for the concentration at which net growth stops. Take `COC(=O)[C@]12CC[C@@H](C)[C@H](C)[C@H]1C1=CC[C@@H]3[C@@]4(C)CC(=O)[C@H](OC(=O)c5ccco5)[C@@]5(C)COC(=C45)C[C@@]3(C)[C@]1(C)CC2`: the Activity is 6.2% with COLO 205 [1]; 89.1% in the test on COLO 205 [4]; 3.3% in the test with COLO 205 [9]; 3.8% with COLO 205 [12]; 6.6% with COLO 205 [13]; “Dose-dependent effect” in the test with COLO 205 [14]. The Activity in the test on COLO 205 [16] was 88.4%. For the same compound, the GI50 in the test on CCRF-CEM [2] is 2.3 µM; with HCT-15 it was 0.5 µM; in the test with UO-31, 1.7 µM. Moreover, the RatioGI50 was above 100 in [3]; above 50 in test [6]; above 50 in [7]; above 100 in test [8]; above 50 in [11]; above 100 in [15]. The RatioGI50 in test [17] is given as above 100. The concentration for total growth inhibition (TGI) amounted to 3 µM in the test with UACC-257 [5], 2.6 µM in the test on SK-MEL-5 and 3 µM in the test on COLO 205 [19]. The CC50 in the test on UACC-257 [10] was 50.1 µM. For the same compound, the growth at 10 µM with CCRF-CEM [18] is 27.2%.
